Key:
Format in all cases: functional
HCT-15 = assay: Growth inhibition of human HCT15 cells at 10 uM after 48 hrs by coulter counter method; conditions: HCT-15, 48 h, read-out: GI
How it was run: (§1)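 NCI 60-cell-line panel, single dose. Compound dissolved first in DMSO, then diluted in phosphate-buffered saline so that every final dilution held under 1% DMSO. Duplicate wells received cells at 6 × 10⁴ cells/ml. Controls held PBS/DMSO at the same dilution. Plates were incubated 48 h at 37 °C under 5% CO₂. Cells were then diluted 10-fold in saline and counted on a Coulter counter, with counts corrected for the dilution. Results are given as percent growth inhibition.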

OVCAR-8 = assay: Growth inhibition of human OVCAR8 cells at 10 uM after 48 hrs by coulter counter method; conditions: OVCAR-8, 48 h, read-out: GI; how it was run: as §1
UACC-257 = assay: Growth inhibition of human UACC257 cells at 10 uM after 48 hrs by coulter counter method; conditions: UACC-257, 48 h, read-out: GI; how it was run: as §1
NCI/ADR-RES = assay: Growth inhibition of human NCI/ADR-RES cells at 10 uM after 48 hrs by coulter counter method; conditions: read-out: GI; how it was run: as §1
Malme-3M = assay: Growth inhibition of human MALME-3M cells at 10 uM after 48 hrs by coulter counter method; conditions: read-out: GI; how it was run: as §1
SR = assay: Growth inhibition of human SR cells at 10 uM after 48 hrs by coulter counter method; conditions: read-out: GI; how it was run: as §1
MOLT-4 = assay: Growth inhibition of human MOLT4 cells at 10 uM after 48 hrs by coulter counter method; conditions: MOLT-4, 48 h, read-out: GI; how it was run: as §1
SK-MEL-28 = assay: Growth inhibition of human SK-MEL-28 cells at 10 uM after 48 hrs by coulter counter method; conditions: SK-MEL-28, 48 h, read-out: GI; how it was run: as §1
SNB-19 = assay: Growth inhibition of human SNB19 cells at 10 uM after 48 hrs by coulter counter method; conditions: SNB-19, 48 h, read-out: GI; how it was run: as §1
CAKI-1 = assay: Growth inhibition of human Caki1 cells at 10 uM after 48 hrs by coulter counter method; conditions: CAKI-1, 48 h, read-out: GI; how it was run: as §1
SN12C = assay: Growth inhibition of human SN12C cells at 10 uM after 48 hrs by coulter counter method; conditions: read-out: GI; how it was run: as §1
LOX IMVI = assay: Growth inhibition of human LOXIMVI cells at 10 uM after 48 hrs by coulter counter method; conditions: read-out: GI; how it was run: as §1
MDA-MB-468 = assay: Growth inhibition of human MDA-MB-468 cells at 10 uM after 48 hrs by coulter counter method; conditions: MDA-MB-468, 48 h, read-out: GI; how it was run: as §1
UACC-62 = assay: Growth inhibition of human UACC62 cells at 10 uM after 48 hrs by coulter counter method; conditions: UACC-62, 48 h, read-out: GI; how it was run: as §1
PC-3 = assay: Growth inhibition of human PC3 cells at 10 uM after 48 hrs by coulter counter method; conditions: PC-3, 48 h, read-out: GI; how it was run: as §1
NCI-H322M = assay: Growth inhibition of human NCI-H322M cells at 10 uM after 48 hrs by coulter counter method; conditions: read-out: GI; how it was run: as §1
NCI-H226 = assay: Growth inhibition of human NCI-H226 cells at 10 uM after 48 hrs by coulter counter method; conditions: NCI-H226, 48 h, read-out: GI; how it was run: as §1
EKVX = assay: Growth inhibition of human EKVX cells at 10 uM after 48 hrs by coulter counter method; conditions: read-out: GI; how it was run: as §1
IGROV-1 = assay: Growth inhibition of human IGROV1 cells at 10 uM after 48 hrs by coulter counter method; conditions: IGROV-1, 48 h, read-out: GI; how it was run: as §1
BT-549 = assay: Growth inhibition of human BT549 cells at 10 uM after 48 hrs by coulter counter method; conditions: BT-549, 48 h, read-out: GI; how it was run: as §1
SF-295 = assay: Growth inhibition of human SF295 cells at 10 uM after 48 hrs by coulter counter method; conditions: SF-295, 48 h, read-out: GI; how it was run: as §1
MCF7 = assay: Growth inhibition of human MCF7 cells at 10 uM after 48 hrs by coulter counter method; conditions: MCF7, 48 h, read-out: GI; how it was run: as §1
786-0 = assay: Growth inhibition of human 786-0 cells at 10 uM after 48 hrs by coulter counter method; conditions: 786-0, 48 h, read-out: GI; how it was run: as §1
NCI-H23 = assay: Growth inhibition of human NCI-H23 cells at 10 uM after 48 hrs by coulter counter method; conditions: NCI-H23, 48 h, read-out: GI; how it was run: as §1
NCI-H522 = assay: Growth inhibition of human NCI-H522 cells at 10 uM after 48 hrs by coulter counter method; conditions: NCI-H522, 48 h, read-out: GI; how it was run: as §1
HT-29 = assay: Growth inhibition of human HT-29 cells at 10 uM after 48 hrs by coulter counter method; conditions: HT-29, 48 h, read-out: GI; how it was run: as §1
TK-10 = assay: Growth inhibition of human TK10 cells at 10 uM after 48 hrs by coulter counter method; conditions: TK-10, 48 h, read-out: GI; how it was run: as §1
T47D = assay: Growth inhibition of human T47D cells at 10 uM after 48 hrs by coulter counter method; conditions: read-out: GI; how it was run: as §1
KM12 = assay: Growth inhibition of human KM12 cells at 10 uM after 48 hrs by coulter counter method; conditions: KM12, 48 h, read-out: GI; how it was run: as §1
K562 = assay: Growth inhibition of human K562 cells at 10 uM after 48 hrs by coulter counter method; conditions: K562, 48 h, read-out: GI; how it was run: as §1
CCRF-CEM = assay: Growth inhibition of human CCRF-CEM cells at 10 uM after 48 hrs by coulter counter method; conditions: read-out: GI; how it was run: as §1
SK-MEL-2 = assay: Growth inhibition of human SK-MEL-2 cells at 10 uM after 48 hrs by coulter counter method; conditions: SK-MEL-2, 48 h, read-out: GI; how it was run: as §1
MDA-MB-435 = assay: Growth inhibition of human MDA-MB-435 cells at 10 uM after 48 hrs by coulter counter method; conditions: MDA-MB-435, 48 h, read-out: GI; how it was run: as §1
UO-31 = assay: Growth inhibition of human UO31 cells at 10 uM after 48 hrs by coulter counter method; conditions: UO-31, 48 h, read-out: GI; how it was run: as §1
HCT-116 = assay: Growth inhibition of human HCT116 cells at 10 uM after 48 hrs by coulter counter method; conditions: HCT-116, 48 h, read-out: GI; how it was run: as §1
SNB-75 = assay: Growth inhibition of human SNB75 cells at 10 uM after 48 hrs by coulter counter method; conditions: SNB-75, 48 h, read-out: GI; how it was run: as §1
M14 = assay: Growth inhibition of human M14 cells at 10 uM after 48 hrs by coulter counter method; conditions: M14, 48 h, read-out: GI; how it was run: as §1
ACHN = assay: Growth inhibition of human ACHN cells at 10 uM after 48 hrs by coulter counter method; conditions: read-out: GI; how it was run: as §1
HL-60(TB) = assay: Growth inhibition of human HL-60(TB) cells at 10 uM after 48 hrs by coulter counter method; conditions: HL-60, 48 h, read-out: GI
How it was run: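 Single-dose screen on the NCI 60-line panel (leukemia subpanel). Compound is dissolved in DMSO and diluted in PBS, with final DMSO below 1%. Duplicate wells hold 6 × 10⁴ cells/ml at 37 °C, 5% CO₂, for 48 h. Cells are counted by Coulter counter after 10-fold saline dilution. Read-out is percent growth versus PBS/DMSO controls, expressed as % growth inhibition.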

RPMI-8226 = assay: Growth inhibition of human RPMI8226 cells at 10 uM after 48 hrs by coulter counter method; conditions: RPMI-8226, 48 h, read-out: GI; how it was run: as §1
SF-268 = assay: Growth inhibition of human SF268 cells at 10 uM after 48 hrs by coulter counter method; conditions: SF-268, 48 h, read-out: GI; how it was run: as §1
SK-MEL-5 = assay: Growth inhibition of human SK-MEL-5 cells at 10 uM after 48 hrs by coulter counter method; conditions: SK-MEL-5, 48 h, read-out: GI; how it was run: as §1
U-251 = assay: Growth inhibition of human U251 cells at 10 uM after 48 hrs by coulter counter method; conditions: U-251, 48 h, read-out: GI; how it was run: as §1
A549 = assay: Growth inhibition of human A549 cells at 10 uM after 48 hrs by coulter counter method; conditions: A549, 48 h, read-out: GI; how it was run: as §1
A498 = assay: Growth inhibition of human A498 cells at 10 uM after 48 hrs by coulter counter method; conditions: A498, 48 h, read-out: GI; how it was run: as §1

Measured: inhibition of growth at 10 µM

O=C1N=C2OC(c3ccccc3)=NN2C1=O
20.5%: UO-31
12.5%: NCI-H322M
15.2%: UACC-257
< 10%: all other assays above

Reference: ChEMBL document CHEMBL1926577, “Novel 1,3,4-heterodiazole analogues: synthesis and in-vitro antitumor activity” (2012)
